In paper PMC10099142 (ACS Omega, 2023):
Read-outs that look alike come from different tables or passages of the source.

Legend:
Type in all cases: cell-based
[1] = test system: 3T3-L1, a fibroblast cell line; assay: Screening of toxicity in normal cell line; conditions: Mus musculus, 3T3-L1, 72 h, read-out: IC50 3T3-L1 72 h
Procedure, shortened: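 3T3-L1 fibroblasts are kept in DMEM with 5% FBS and antibiotics at 37 °C in humidified 5% CO2. They are seeded at 5 × 10^3 per well and grown to confluency, then treated with a range of test compound concentrations. MTT is added for 3 h after removing the medium, and formazan is dissolved in DMSO. A570 is read and percentage cell death is calculated.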

[2] = test system: human breast adenocarcinoma (MDA-MB-231); assay: MTT assay, antiproliferative activity, MDA-MB-231
Procedure, shortened: (§1)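 A549 cells are grown in DMEM and MDA-MB-231 cells in MEM, both with FBS and antibiotics, at 37 °C in humidified 5% CO2, then trypsinized. Cells are seeded at 5 × 10^3 per well and grown to confluency. They are exposed to a range of test compound concentrations for 24 h or 72 h, with 5-fluorouracil as reference. Medium is removed, MTT is added for 3 h, and formazan is dissolved in DMSO. A570 is read and percentage cell death is calculated.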

[3] = test system: human lung adenocarcinoma (A549); assay: MTT assay, antiproliferative activity, A549
Procedure, shortened: as §1

O=c1[nH]cc(F)c(=O)[nH]1 [5-fluorouracil]
IC50 [1]: 41.4 ± 1.05 µM | IC50 ([2]; MDA-MB-231, 24 h, read-out: IC50 MDA-MB-231 24 h): 885 ± 0.76 µM | IC50 ([2]; MDA-MB-231, 72 h, read-out: IC50 MDA-MB-231 72 h): 29.01 ± 0.01 µM | IC50 ([3]; A549, 24 h, read-out: IC50 A549 24 h): 747 ± 0.13 µM | IC50 ([3]; A549, 72 h, read-out: IC50 A549 72 h): 17 ± 0.41 µM
